Laboratory results published in ChEMBL document CHEMBL4359914, “Design, synthesis and biological evaluation of stereo- and regioisomers of amino aryl esters as multidrug resistance (MDR) reversers” (Eur J Med Chem, 2019).

Key:
[1] = target: T1, ATP-dependent translocase ABCB1 (Homo sapiens, UniProt P08183); assay: Inhibition of P-gp (unknown origin) expressed in MDCK-MDR1 cells assessed as increase in calcein-AM accumulation incubated for 30 mins by calcein-AM dye based fluorescence assay; format: cell-based
[2] = target: T1, ATP-dependent translocase ABCB1; assay: Inhibition of P-gp in human K562/DOX cells assessed as drug level causing 50% increase in nuclear pirarubicin concentration incubated for 30 mins by fluorescence based assay; format: cell-based; conditions: read-out: I0.5
[3] = target: T1, ATP-dependent translocase ABCB1; assay: Inhibition of P-gp in human K562/DOX cells assessed as drug level causing maximum increase in nuclear pirarubicin concentration incubated for 30 mins by fluorescence based assay relative to control; format: cell-based; conditions: 0.5 h
[4] = target: T2, Broad substrate specificity ATP-binding cassette transporter ABCG2 (Homo sapiens, UniProt Q9UNQ0); assay: Inhibition of BCRP (unknown origin) expressed in MDCK cells assessed as increase in Hoechst 33342 accumulation incubated for 30 mins by Hoechst 33342 dye based fluorescence assay; format: cell-based; conditions: read-out: EC50
T2 sequence (Q9UNQ0 whole entry): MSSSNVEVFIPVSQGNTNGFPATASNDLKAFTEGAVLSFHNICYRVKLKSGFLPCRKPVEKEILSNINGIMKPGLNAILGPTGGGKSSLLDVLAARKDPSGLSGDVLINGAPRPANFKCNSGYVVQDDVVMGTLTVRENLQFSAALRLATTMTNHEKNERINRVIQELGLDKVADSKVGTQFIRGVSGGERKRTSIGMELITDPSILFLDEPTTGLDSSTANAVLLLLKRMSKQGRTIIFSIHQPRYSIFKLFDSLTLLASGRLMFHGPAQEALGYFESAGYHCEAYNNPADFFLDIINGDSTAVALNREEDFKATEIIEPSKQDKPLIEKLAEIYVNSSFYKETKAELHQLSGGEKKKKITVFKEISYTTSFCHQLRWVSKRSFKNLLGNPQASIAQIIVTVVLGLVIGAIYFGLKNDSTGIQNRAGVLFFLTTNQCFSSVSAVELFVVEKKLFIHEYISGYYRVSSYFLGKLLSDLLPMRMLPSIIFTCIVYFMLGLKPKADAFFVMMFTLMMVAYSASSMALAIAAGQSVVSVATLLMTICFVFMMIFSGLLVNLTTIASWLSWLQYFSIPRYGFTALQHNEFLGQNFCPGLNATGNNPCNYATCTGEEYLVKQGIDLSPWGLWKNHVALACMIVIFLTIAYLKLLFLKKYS

[5] = target: T1, ATP-dependent translocase ABCB1; assay: Inhibition of MDR1 (unknown origin) expressed in MDCK-MDR1 cells assessed as decrease in ATP consumption incubated for 2 hrs by ATPlite luminescence assay; format: cell-based; conditions: mdck-mdr1, 2 h
[6] = Chemical stability of compound assessed as half life in PBS at 1 uM incubated 120 mins by LC-MS/MS analysis; format: physicochemical
Procedure, shortened: (§1)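 Analyte added to PBS or human plasma (healthy volunteer, stored at -80 °C) to 1 μM; incubated at 37 °C for 0, 30, 60 and 120 min, triplicate per time point. Internal standard solution added, centrifuged, supernatant dried under nitrogen and redissolved. Analyte quantified by LC-MS/MS in MRM mode; half-life derived from decay rate k.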

[7] = Stability of compound in human plasma assessed as half life at 1 uM incubated for 120 min by LC-MS/MS analysis; format: ADME, cell-free; procedure, shortened: as §1
P-gp (MDR1, ABCB1) = P-gp (MDR1, ABCB1) (Homo sapiens, UniProt P08183); assay: Inhibition of MDR1 (unknown origin) expressed in MDCK-MDR1 cells assessed as decrease in ATP consumption at 10 uM incubated for 2 hrs by ATPlite luminescence assay relative to control; format: cell-based; conditions: MDCK-MDR1 cells expressing MDR1
P-gp (MDR1, ABCB1), sequence (P08183 whole entry): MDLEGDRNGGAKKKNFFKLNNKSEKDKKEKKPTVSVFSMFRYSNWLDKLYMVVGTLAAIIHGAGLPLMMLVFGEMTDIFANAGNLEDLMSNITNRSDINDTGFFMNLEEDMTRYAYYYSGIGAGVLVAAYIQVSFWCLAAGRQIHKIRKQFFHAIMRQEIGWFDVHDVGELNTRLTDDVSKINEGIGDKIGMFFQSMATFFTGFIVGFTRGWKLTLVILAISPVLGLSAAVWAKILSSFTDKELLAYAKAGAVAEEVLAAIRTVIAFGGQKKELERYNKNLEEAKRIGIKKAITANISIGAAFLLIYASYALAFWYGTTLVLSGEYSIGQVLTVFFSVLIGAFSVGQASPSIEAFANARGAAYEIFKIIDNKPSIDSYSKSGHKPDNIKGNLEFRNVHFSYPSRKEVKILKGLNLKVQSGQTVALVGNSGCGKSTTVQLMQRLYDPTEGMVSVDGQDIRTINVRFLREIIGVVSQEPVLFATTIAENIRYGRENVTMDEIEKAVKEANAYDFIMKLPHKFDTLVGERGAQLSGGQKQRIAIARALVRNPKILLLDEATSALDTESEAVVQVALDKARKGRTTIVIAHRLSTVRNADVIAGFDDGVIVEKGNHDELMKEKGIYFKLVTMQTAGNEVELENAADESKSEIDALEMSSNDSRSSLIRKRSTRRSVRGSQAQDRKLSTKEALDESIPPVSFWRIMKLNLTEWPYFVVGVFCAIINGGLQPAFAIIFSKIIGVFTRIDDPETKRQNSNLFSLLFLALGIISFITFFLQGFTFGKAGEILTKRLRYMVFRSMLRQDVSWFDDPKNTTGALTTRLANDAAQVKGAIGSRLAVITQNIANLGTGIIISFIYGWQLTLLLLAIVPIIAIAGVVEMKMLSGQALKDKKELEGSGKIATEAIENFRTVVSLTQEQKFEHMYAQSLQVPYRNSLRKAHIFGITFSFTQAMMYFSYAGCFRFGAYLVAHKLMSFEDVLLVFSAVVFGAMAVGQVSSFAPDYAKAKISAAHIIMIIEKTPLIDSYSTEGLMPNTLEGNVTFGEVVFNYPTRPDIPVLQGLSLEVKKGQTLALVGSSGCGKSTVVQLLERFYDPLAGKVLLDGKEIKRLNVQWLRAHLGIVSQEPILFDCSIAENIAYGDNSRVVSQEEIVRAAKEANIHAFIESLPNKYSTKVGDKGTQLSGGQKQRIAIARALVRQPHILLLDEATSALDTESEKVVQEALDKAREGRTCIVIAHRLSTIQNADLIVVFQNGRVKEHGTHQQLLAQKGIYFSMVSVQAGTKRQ

T1 sequence (P08183 whole entry): as above

| EC50 [1] [nM] | IC50 [2] [nM] | Alpha max [3] | EC50 [4] [µM] | inhibition (INH) [5] | half-life at 1 µM [6] [min] | half-life at 1 µM [7] [min] | inhibition at 2 h, 10 µM (P-gp (MDR1, ABCB1)) [%] | SMILES |
| --- | --- | --- | --- | --- | --- | --- | --- | --- |
| 960 | 170 | 0.8 | 6.8 | Not Active | ≥ 240 | ≥ 240 | – | COc1cc(/C=C/C(=O)OCCCN(C)C[C@@H](C)COC(=O)c2c3ccccc3cc3ccccc23)cc(OC)c1OC |
| 910 | 40 | 0.99 | 11 | Not Active | ≥ 240 | ≥ 240 | – | COc1cc(/C=C/C(=O)OCCCN(C)C[C@H](C)COC(=O)c2c3ccccc3cc3ccccc23)cc(OC)c1OC |
| 910 | 180 | 0.79 | 2.3 | Not Active | ≥ 240 | ≥ 240 | – | COc1cc(/C=C/C(=O)OC[C@@H](C)CN(C)CCCOC(=O)c2c3ccccc3cc3ccccc23)cc(OC)c1OC |
| 760 | 80 | 0.75 | 4.6 | Not Active | ≥ 240 | ≥ 240 | – | COc1cc(/C=C/C(=O)OCCCCCN(C)C[C@H](C)COC(=O)c2c3ccccc3cc3ccccc23)cc(OC)c1OC |
| 950 | 80 | 0.99 | 5.9 | Not Active | ≥ 240 | ≥ 240 | – | COc1cc(/C=C/C(=O)OC[C@H](C)CN(C)CCCOC(=O)c2c3ccccc3cc3ccccc23)cc(OC)c1OC |
| 690 | 30 | 0.79 | 4.7 | Not Active | ≥ 240 | ≥ 240 | – | COc1cc(/C=C/C(=O)OC[C@@H](C)CN(C)CCCCCOC(=O)c2c3ccccc3cc3ccccc23)cc(OC)c1OC |
| 810 | 230 | 0.89 | 4.6 | Not Active | ≥ 240 | ≥ 240 | – | COc1cc(/C=C/C(=O)OCCCCCN(C)C[C@@H](C)COC(=O)c2c3ccccc3cc3ccccc23)cc(OC)c1OC |

Continued, molecule first:

| SMILES | EC50 [1] [nM] | IC50 [2] [nM] | Alpha max [3] | EC50 [4] [µM] | inhibition (INH) [5] | half-life at 1 µM [6] [min] | half-life at 1 µM [7] [min] | inhibition at 2 h, 10 µM (P-gp (MDR1, ABCB1)) [%] |
| --- | --- | --- | --- | --- | --- | --- | --- | --- |
| COc1cc(/C=C/C(=O)OC[C@@H](C)CN(C)CCCCCOC(=O)c2cc(OC)c(OC)c(OC)c2)cc(OC)c1OC | 1100 | 80 | 0.99 | 4.2 | Not Active | ≥ 240 | 18 | – |
| COc1cc(/C=C/C(=O)OC[C@@H](C)CN(C)CCCCCCCOC(=O)c2cc(OC)c(OC)c(OC)c2)cc(OC)c1OC | 320 | 380 | 0.74 | 2.3 | Not Active | ≥ 240 | 30 | – |
| COc1cc(/C=C/C(=O)OCCCCCN(C)C[C@H](C)COC(=O)c2cc(OC)c(OC)c(OC)c2)cc(OC)c1OC | 110 | 240 | 0.75 | 8.1 | Not Active | ≥ 240 | ≥ 240 | – |
| COc1cc(/C=C/C(=O)OCCCCCCCN(C)C[C@@H](C)COC(=O)c2cc(OC)c(OC)c(OC)c2)cc(OC)c1OC | 650 | 120 | 0.83 | 4.3 | Not Active | ≥ 240 | ≥ 240 | – |
| COc1cc(/C=C/C(=O)OC[C@H](C)CN(C)CCCCCCCOC(=O)c2c3ccccc3cc3ccccc23)cc(OC)c1OC | 1400 | 970 | 0.65 | 6.4 | Not Active | ≥ 240 | ≥ 240 | – |
| COc1cc(/C=C/C(=O)OC[C@@H](C)CN(C)CCCCCCCOC(=O)c2c3ccccc3cc3ccccc23)cc(OC)c1OC | 930 | 890 | 0.8 | 5.6 | Not Active | ≥ 240 | ≥ 240 | – |
| COc1cc(/C=C/C(=O)OC[C@H](C)CN(C)CCCCCOC(=O)c2c3ccccc3cc3ccccc23)cc(OC)c1OC | 720 | 80 | 0.88 | 2.3 | Not Active | ≥ 240 | ≥ 240 | – |
| COc1cc(/C=C/C(=O)OCCCN(C)C[C@@H](C)COC(=O)c2cc(OC)c(OC)c(OC)c2)cc(OC)c1OC | 73 | 110 | 0.99 | 9.5 | Not Active | ≥ 240 | 54 | – |
| COc1cc(/C=C/C(=O)OCCCCCCCN(C)C[C@@H](C)COC(=O)c2c3ccccc3cc3ccccc23)cc(OC)c1OC | 990 | 200 | 0.93 | 6.2 | Not Active | ≥ 240 | ≥ 240 | – |
| COc1cc(/C=C/C(=O)OC[C@H](C)CN(C)CCCOC(=O)c2cc(OC)c(OC)c(OC)c2)cc(OC)c1OC | 710 | 140 | 0.99 | 33.5 | Not Active | ≥ 240 | 117 | – |
| COc1cc(/C=C/C(=O)OC[C@@H](C)CN(C)CCCOC(=O)c2cc(OC)c(OC)c(OC)c2)cc(OC)c1OC | 1380 | 90 | 0.75 | 3.7 | – | ≥ 240 | 29 | 20 |
| COc1cc(/C=C/C(=O)OCCCCCCCN(C)C[C@H](C)COC(=O)c2cc(OC)c(OC)c(OC)c2)cc(OC)c1OC | 550 | 130 | 0.7 | 2.5 | Not Active | ≥ 240 | ≥ 240 | – |
| COc1cc(/C=C/C(=O)OC[C@H](C)CN(C)CCCCCCCOC(=O)c2cc(OC)c(OC)c(OC)c2)cc(OC)c1OC | 820 | 590 | 0.81 | 4.7 | Not Active | ≥ 240 | 74 | – |
| COc1cc(/C=C/C(=O)OCCCCCCCN(C)C[C@H](C)COC(=O)c2c3ccccc3cc3ccccc23)cc(OC)c1OC | 1040 | 80 | 0.99 | 7.2 | Not Active | ≥ 240 | ≥ 240 | – |
